From PubChem BioAssay come the findings set out here.

Activity calls are given as the source filed them.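 Rule for the calls, unless noted: active = fluorescence slope after compound addition differing from the mean of all screened samples at 99.7% confidence, in either direction; inactive = the rest.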

A short description of test [1]: inhibitors of TNFa-induced NFkB p65 translocation, primary screen, imaging, HUVEC, MLSMR starter and 10KST1 sets (AID 438;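 active = inhibition above 20% together with a positive visual image hit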;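 note: compound added about 3h40 before a 20 min TNFalpha stimulation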;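 for inhibition: signal is the nuclear over cytoplasmic p65 intensity ratio per well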). The note with it: HUVEC TNFa-induced p65 nuclear translocation; cell count: measured here: nuclei count (cytotoxicity indicator), at 2.08 µM; inhibition: at 2 µM, stronger effect = higher value, 0% TNFa-plus-vehicle, 100% no-TNFa wells.
The nature of test [2]: inhibitors of mutant huntingtin aggregation, primary screen, imaging, exon1htt(103Q)mCFP cells, high-content imaging (AID 483;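 active = visual image review flags a hit and inhibition of aggregation exceeds 20%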;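 note: compound exposure lasted 3 days before fixation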;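 for nuclei count: percent of the per-plate median nuclei count of sample wells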). The note with it: exon1htt(103Q)mCFP cell line, aggregate imaging, at 2 µM; inhibition of aggregation: stronger effect = higher value; nuclei count: measured here: cell count, toxicity.
Test [3] can be described thus: inhibitors of E-selectin induction by TNFa, primary screen, imaging, HUVEC, immunofluorescence, MLSMR starter and 10KST1 sets (AID 487;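 active = visually confirmed hit in the image check and inhibition above 20%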;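 for inhibition: signal is fraction of cell area covered by stained E-selectin grains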;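 for nuclei count: 100% = median nuclei count of all wells on the same plate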). The note with it: HUVEC TNFalpha-induced E-selectin immunofluorescence imaging, at 2 µM; inhibition: stronger effect = higher value; nuclei count: measured here: cell number, toxicity.
The target in test [4] is Voltage-gated potassium channel subunit beta-2 (Rattus norvegicus) (UniProt P62483). The experiment in a line: KvBeta enzyme negative modulators, primary screen, biochemical, NADPH fluorescence (AID 622;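 active = fluorescence slope higher than the sample average by over 3 SD, cut at about -0.22 in these data, passing the limit was not always enough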;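 note: slope of raw intensity against log time taken from 70 to 1610 s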). To be noted: recombinant KvBeta, 4-cyanobenzaldehyde reduction, at 10 µM, stronger effect = higher value.
For test [5] the target is unchanged. The experiment in a line: KvBeta positive modulators, primary screen, biochemical, NADPH fluorescence (AID 623;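 active = NADPH fluorescence slope more negative than the mean of all samples by about 3 SD, 99.7% confidence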;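 note: fluorescence intensity change per second fitted from 20 to 320 s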). The note with it: Recombinant KvBeta, NADPH fluorescence decrease slope, 10 min; at 10 µM; stronger effect = lower value.
Test [6] has as its target Alpha-2C adrenergic receptor (Homo sapiens) (UniProt P18825). The experiment in a line: modulators of alpha2C/GIRK thallium flux, primary screen, cell-based, HEK293 alpha2C/GIRK1/2 (AID 624).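 Note: slope of fluorescence ratio to pre-addition baseline per second over 15 to 24 s.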 To be noted: thallium flux BTC fluorescence, at 10 µM, actives lie on both sides.
Test [7] can be described thus: inhibitors of larval lipid processing in zebrafish, primary screen, whole organism, PED6 fluorescence, gall bladder and intestine (AID 686;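 active = a full or partial loss of lipid-probe fluorescence in the fish gall bladder, intestine or both, judged by eye; inactive = no fluorescence loss, or compound toxic to the fish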;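 note: signal comes from phospholipase A2 cleavage of quenched PED6 carried via bile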). The note with it: Zebrafish larvae PED6 lipid processing, fluorescence scoring; screened at 20 µM (by protocol). An outline of the steps: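 Doses: 20 µM single dose. Test system: live zebrafish larvae aged 5-7 days, whole organism. Quantity: five larvae per well. Measured by: By-eye fluorescence microscopy. Reagent: ingested quenched lipid PED6 at 100 nM. Read-out: visual per-well fluorescence inhibition score. Times: overnight exposure of larvae to compound plus PED6.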

A short description of test [8]: inhibitors of Sendai virus-induced IRF3 signaling, primary screen, TLR/RLR signaling modifier project, cell-based, Sendai virus stimulus, luciferase, 10K MLSCN set (AID 602276;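 active = inhibition at or above 50% at 10 µM; inactive = inhibition below 50%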;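 note: firefly luciferase from ISG56 promoter only with Renilla not read in this screen; 0% = Sendai virus plus DMSO and 100% = medium plus DMSO without virus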). To be noted: HEK293 RL24 IRF3 luciferase reporter, at 10 µM, stronger effect = higher value. (In general: In a reporter assay the amount or activity of a reporter protein is the signal.)
Test [9] in a line: inhibitors of poly I:C-induced TLR3 signaling, primary screen, cell-based, poly I:C stimulus, luciferase, 10K MLSCN set (AID 602277;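 active = inhibition of the reporter signal at or above 50%; inactive = inhibition below 50%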). The note with it: HEK293-TLR3 RL24 IRF3 luciferase reporter, at 10 µM, stronger effect = higher value.

Alpha-2C adrenergic receptor (Homo sapiens), sequence (P18825 whole entry, looked up): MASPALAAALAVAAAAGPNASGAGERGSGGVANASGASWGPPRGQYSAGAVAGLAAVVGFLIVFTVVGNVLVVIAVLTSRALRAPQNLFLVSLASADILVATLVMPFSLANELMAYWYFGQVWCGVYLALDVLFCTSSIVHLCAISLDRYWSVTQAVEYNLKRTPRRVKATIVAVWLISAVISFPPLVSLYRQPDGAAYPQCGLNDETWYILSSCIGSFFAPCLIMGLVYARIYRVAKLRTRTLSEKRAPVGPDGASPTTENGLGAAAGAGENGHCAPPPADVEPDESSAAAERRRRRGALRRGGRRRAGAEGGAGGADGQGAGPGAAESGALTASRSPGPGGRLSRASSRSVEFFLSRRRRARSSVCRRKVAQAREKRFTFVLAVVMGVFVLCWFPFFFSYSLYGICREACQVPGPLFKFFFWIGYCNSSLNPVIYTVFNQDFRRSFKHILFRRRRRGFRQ
Voltage-gated potassium channel subunit beta-2 (Rattus norvegicus), sequence (P62483 whole entry, looked up): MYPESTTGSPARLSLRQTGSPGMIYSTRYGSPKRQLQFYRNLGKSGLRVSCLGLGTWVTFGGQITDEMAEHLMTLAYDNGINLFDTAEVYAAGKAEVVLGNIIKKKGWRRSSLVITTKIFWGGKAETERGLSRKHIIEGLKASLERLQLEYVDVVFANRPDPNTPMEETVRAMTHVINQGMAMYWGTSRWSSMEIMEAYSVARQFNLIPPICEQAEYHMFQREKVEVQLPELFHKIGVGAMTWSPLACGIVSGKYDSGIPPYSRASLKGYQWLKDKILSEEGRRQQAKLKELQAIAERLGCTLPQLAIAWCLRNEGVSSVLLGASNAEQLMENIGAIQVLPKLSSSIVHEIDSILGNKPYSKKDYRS

A word on the inhibition: it is the relative decrease from the control value, in per cent. `COc1ccccc1OCc1ccc(C(=O)N2CCN(C(=O)c3ccco3)CC2)cc1`: in [1], the cell count worked out at 502. For the same compound, the inhibition in test [1] was -32.6% (inactive); in test [3] it was -92.1% (inactive); in [8], 1.91% (inactive); in [9], 18% (inactive). Also, the inhibition of aggregation in test [2] is 6% (inactive). The nuclei count in [2] is 98.6%; in test [3] it was 103%. Moreover, in test [4], the fluorescence slope was -0.416 (inactive). In test [5], the NADPH fluorescence slope was -3e-05 (inactive). In addition, the slope in [6] is 0.00401 (inactive). Further, in test [7], the result was inactive.
On to `CC(C)(C)NS(=O)(=O)c1ccc(CCC(=O)O)cc1`, for which, in [1], the cell count was 395. Moreover, the inhibition in test [1] was 4.2% (inactive); in test [3], -68.6% (inactive); in test [8], 9.55% (inactive); in test [9], 4.51% (inactive). Also, the inhibition of aggregation in test [2] was -0.1% (inactive). Besides, the values for the nuclei count in test [2] and in test [3] were 82.6% and 110%, respectively. For the same compound, in test [4], the fluorescence slope is -0.456 (inactive). Also, the NADPH fluorescence slope in [5] is -4.3e-05 (inactive). Besides, in [6], the slope is 0.00422 (inactive). Also, the compound was called inactive in test [7].
In the case of `Cc1cc(C(=O)COC(=O)c2n[nH]c3ccccc23)c(C)n1C`, the cell count in test [1] amounted to 377. Moreover, the inhibition in test [1] is 2.6% (inactive); in test [3] it was 12.4% (inactive); in test [8] it was 5.43% (inactive); in [9] it was -24.2% (inactive). The inhibition of aggregation in test [2] is -0.6% (inactive). In addition, the nuclei count in test [2] came to 86.6%; in test [3] it was 96.7%. In addition, in [4], the fluorescence slope was -0.445 (inactive). The NADPH fluorescence slope in test [5] was -1.8e-05 (inactive). Besides, in test [6], the slope is 0.00398 (inactive). Moreover, in test [7], the compound was classed as inactive.
As for `COCCNC(=O)C(c1ccc(C)o1)N(Cc1cccs1)C(=O)c1snc(C(N)=O)c1N` (stereo unspecified), in test [1], the cell count is 387. Moreover, the inhibition in test [1] is 3.5% (inactive); in test [3] it was -93.7% (inactive); in test [8], -13.8% (inactive); in [9], -11.9% (inactive). In [2], the inhibition of aggregation was 6.6% (inactive). In addition, the values for the nuclei count in [2] and in test [3] were 96.3% and 117%, respectively. In addition, in test [4], the fluorescence slope was -0.379 (inactive). In [5], the NADPH fluorescence slope was -4.3e-05 (inactive). In addition, in test [6], the slope is 0.00484 (inactive). Further, the outcome in test [7] was inactive.
Take `CCc1nnc(NC(=O)CSc2nc(-c3ccc(OC)cc3)ns2)s1`: the cell count in test [1] worked out at 203. Besides, the inhibition in test [1] is -10.4% (inactive); in test [3], -32.2% (inactive); in [8], -36.8% (inactive); in test [9], -50.2% (inactive). Also, the inhibition of aggregation in [2] was -17.4% (inactive). The nuclei count was found to be 82% in [2] and 98.7% in [3]. The fluorescence slope in [4] is -0.408 (inactive). The NADPH fluorescence slope in test [5] was 3.8e-06 (inactive). For the same compound, the slope in [6] was 0.00688 (inactive). Besides, the compound was called inactive in test [7].
Consider `O=C(NCCN1CCOCC1)c1ccc(CS(=O)(=O)Cc2ccccc2F)o1`, for which the cell count in [1] came to 536. Moreover, the inhibition in [1] was -21.6% (inactive); in test [3], -69.5% (inactive); in [8] it was 11.2% (inactive); in test [9], 9.56% (inactive). In [2], the inhibition of aggregation was -10.5% (inactive). Further, the nuclei count in test [2] stood at 94.3%; in test [3], 108%. Besides, the fluorescence slope in test [4] is -0.453 (inactive). Moreover, in test [5], the NADPH fluorescence slope is -5.9e-05 (inactive). In addition, in [6], the slope was 0.00503 (inactive). In addition, the compound was called inactive in [7].
`COc1ccc(NC(=O)Nc2ccc(N3CCCC3=O)cc2)cc1OC`: the cell count in [1] turned out to be 462. Also, the inhibition was 4% (inactive) in [1], -4.9% (inactive) in [3], 4.01% (inactive) in test [8] and -16.1% (inactive) in test [9]. Further, the inhibition of aggregation in test [2] was -6.3% (inactive). The nuclei count in [2] came out at 102%; in [3], 120%. Besides, the fluorescence slope in test [4] is -0.368 (inactive). Further, the NADPH fluorescence slope in test [5] is -3.2e-05 (inactive). Also, the slope in test [6] is 0.0047 (inactive). Further, the compound was classed as inactive in test [7].
Take `Cc1ccc(Cn2c(SCC(N)=O)nc3c2c(=O)n(C)c(=O)n3C)cc1`: in [1], the cell count was found to be 582. The inhibition in test [1] was -6.2% (inactive); in test [3], 29.5% (inactive); in [8] it was 0.352% (inactive); in test [9], 2.84% (inactive). For the same compound, the inhibition of aggregation in test [2] was 19.4% (inactive). Moreover, the results for the nuclei count in test [2] and in [3] were 88% and 72.3%, respectively. In addition, the fluorescence slope in test [4] is -0.333 (inactive). Further, the NADPH fluorescence slope in [5] is 1e-05 (inactive). For the same compound, the slope in [6] was 0.00505 (inactive). Moreover, the call in [7] was inactive.
For `Cc1cc(C)n(C(C)n2nc(C)cc2C)n1`, the cell count in test [1] was 367. The inhibition in test [1] was 4.3% (inactive); in [3], -37% (inactive); in test [8], 11.8% (inactive); in test [9], 12.7% (inactive). In addition, the inhibition of aggregation in test [2] is -9.9% (inactive). For the same compound, the nuclei count in test [2] was 110%; in test [3], 68%. Further, the fluorescence slope in [4] was -0.364 (inactive). The NADPH fluorescence slope in test [5] is -6.5e-05 (inactive). The slope in [6] was 0.00585 (inactive). Also, the result in test [7] was inactive.
`Cc1cc(C(F)(F)F)c2c(C)nn(CCc3nn[nH]n3)c2n1`: the cell count in test [1] amounted to 863. Further, the inhibition in test [1] was 1.1% (inactive); in [3], -20% (inactive); in [8] it was -11.3% (inactive); in test [9], -12.7% (inactive). The inhibition of aggregation in test [2] is 11.9% (inactive). Besides, the nuclei count in test [2] worked out at 112%; in [3] it was 117%. The fluorescence slope in [4] is -0.368 (inactive). Further, the NADPH fluorescence slope in test [5] was 1.8e-05 (inactive). Also, the slope in test [6] is 0.00523 (inactive). Further, the compound was called inactive in test [7].
Consider `O=C(OC1CCc2ccccc2C1=O)c1ccccc1O` (stereo unspecified), for which the cell count in test [1] came out at 304. Also, the inhibition was 3.8% (inactive) in test [1], -86.8% (inactive) in test [3], -5.07% (inactive) in [8] and -40.5% (inactive) in test [9]. Moreover, the inhibition of aggregation in [2] was -0.1% (inactive). In addition, the nuclei count in [2] turned out to be 100%; in [3], 106%. Moreover, the fluorescence slope in test [4] is -0.386 (inactive). Moreover, in test [5], the NADPH fluorescence slope was -5.3e-05 (inactive). Further, in test [6], the slope is 0.00569 (inactive). In addition, in [7], the call was inactive.
On to `CC(C)n1nnnc1SCC(=O)Nc1ccccc1N1CCOCC1`, for which the cell count in [1] came to 539. Also, the inhibition in test [1] was -8% (inactive); in test [3] it was -38.2% (inactive); in test [8], 10.2% (inactive); in test [9], 11.6% (inactive). The inhibition of aggregation in test [2] was -6.6% (inactive). The nuclei count came out at 104% in test [2] and 112% in [3]. In addition, the fluorescence slope in test [4] was -0.451 (inactive). The NADPH fluorescence slope in test [5] is -6.8e-05 (inactive). For the same compound, in test [6], the slope was 0.00614 (inactive). Further, the compound was classed as inactive in test [7].
Take `O=C1OCCC1Sc1ncnc2sccc12` (stereo unspecified): in [1], the cell count was 498. In addition, the inhibition in test [1] is -6.8% (inactive); in [3], -1.7% (inactive); in [8], 9.26% (inactive); in test [9], 12.3% (inactive). In addition, the inhibition of aggregation in test [2] is -0.5% (inactive). Further, the nuclei count amounted to 125% in test [2] and 110% in test [3]. The fluorescence slope in test [4] is -0.376 (inactive). In addition, the NADPH fluorescence slope in [5] is -7.9e-05 (inactive). Moreover, the slope in test [6] is 0.00502 (inactive). The call in test [7] was inactive.
